PMI act = phosphomannose isomerase (human) activation. P34949. purified human PMI, coupled resazurin fluorescence, 20 min; hits give high values; 1 = vehicle control, 0 substrate-free wells. activation factor at 20 µM. 190,000 compounds, 0.005% hits;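 active = activation factor of 2 or more at 20 µM, relative to plate controls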
Target sequence (P34949 whole entry, looked up): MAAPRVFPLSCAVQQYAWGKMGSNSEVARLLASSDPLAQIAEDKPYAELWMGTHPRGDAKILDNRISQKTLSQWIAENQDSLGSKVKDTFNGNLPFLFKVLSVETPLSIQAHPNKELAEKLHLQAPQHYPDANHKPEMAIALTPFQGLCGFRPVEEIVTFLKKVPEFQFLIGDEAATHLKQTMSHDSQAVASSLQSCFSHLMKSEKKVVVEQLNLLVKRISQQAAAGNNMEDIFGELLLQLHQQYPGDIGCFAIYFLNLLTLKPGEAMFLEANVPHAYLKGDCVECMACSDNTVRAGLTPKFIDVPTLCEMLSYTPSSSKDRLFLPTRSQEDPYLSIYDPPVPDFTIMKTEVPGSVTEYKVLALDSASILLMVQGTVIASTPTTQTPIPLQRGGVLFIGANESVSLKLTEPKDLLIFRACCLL
TbHK1 inh = T. brucei hexokinase 1 inhibition. recombinant TbHK1, G6PDH-coupled NADH A340. inhibition, % at 10 µM. AID 1430. 220,000 compounds, 0.11% hits;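 active = inhibition of 50% or more in the single-dose primary screen; inactive = inhibition below 50%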
PMI act satM6P = PMI (human) activation, high substrate; 190,000 compounds, 0.34% hits; AID 1216; activation factor at 20 µM; coupled PMI enzyme assay, resazurin fluorescence, 20 min; hits give high values; 1 = untreated enzyme, 0 = substrate-free blank;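 active = activation factor of 2 or more at 20 µM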
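Technique: Diaphorase-driven resazurin-to-resorufin fluorescence, excitation 544, emission 590 nm | Assay system: Human PMI in coupled enzyme assay | Times: Enzyme reaction with compound 20 min at room temperature | Medium: HEPES-buffered pH 7.4 with magnesium and detergent | Reagent: Mannose-6-phosphate 1.0 mM (near-saturating) plus 0.22 mM NADP+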
G6PDH counter = inhibits Leuconostoc G6PDH, flagging false hits in G6PDH-based assays. Purified L. mesenteroides G6PDH, diaphorase/resazurin coupled fluorescence, 45 min. 200,000 compounds, 0.12% hits. inhibition, % at 5 µM; in the data active = inhibition above about 50%
Diaphorase act = counter-screen for diaphorase-based assays: diaphorase activators and chemical reducers; 190,000 compounds, 0.005% hits; Diaphorase/resazurin coupled assay, resorufin fluorescence, 16 min; hits give high values; 1 = vehicle wells, 0 = NADH-free wells; activation factor at 20 µM;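 active = diaphorase activity raised at least twofold by the compound at 20 µM; inactive = activation factor below 2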
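Material: bacterial diaphorase enzyme (C. kluyveri); amount: enzyme 0.07 U/mL final; reagent: NADH substrate 0.114 mM plus resazurin dye 0.1 mM, final; doses: single compound dose of 20 µM, 1% DMSO final; timing: 16 min enzyme reaction, ambient temperature; measured by: fluorescence of resorufin, 544 nm excitation, 590 nm emission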
Diaphorase inh = diaphorase inhibition or chemical oxidation counter-screen. inhibition, % at 20 µM. AID 1217. diaphorase resazurin-to-resorufin fluorescence, NADH, 16 min; bacterial (C. kluyveri) enzyme, not human. 190,000 compounds, 0.69% hits;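 active = primary screen inhibition at 20 µM above a set limit, cut at about 50% in these data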;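 note: plate controls were DMSO with full reaction for no effect and wells lacking NADH for full effect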
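Assay system: diaphorase enzyme from Clostridium kluyveri; Input: enzyme working solution with 0.14 U/mL diaphorase; Timing: 16 min at room temperature; Technique: resorufin fluorescence, excitation 544 nm, emission 590 nm; Benchmarks: positive control minus NADH, DMSO neutral control.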
Active calls of the source: *; · = no result shown. Compounds with a hit are over-represented: about 1.1% of the library has one in this group of screens.

SMILES | PMI act | TbHK1 inh | PMI act satM6P | G6PDH counter | Diaphorase act | Diaphorase inh
Cc1cc2oc(=O)cc(CN3CCCc4ccccc43)c2cc1C | 1.1 | -5 | 2.3* | 5 | 1 | 1
O=S(=O)(c1ccc2ccccc2c1)N1CCC(c2nc(-c3ccncc3)no2)CC1 | 0.6 | -6 | 0.7 | -1 | 0.4 | 57*
Cc1ccc2sc(NNC(=O)c3cc(=O)c4ccccc4o3)nc2c1C | 0.8 | -11 | 1.1 | 8 | 0.4 | 58*
COc1ccc(-c2c3c([nH]c(=S)c2C#N)CCC3)cc1 | 1.6 | -2 | 2.1* | -17 | 0.9 | 11
Cc1ccc(CSc2nccc(-c3c(C)nc4ccccn34)n2)cc1 | · | -52 | · | · | · | ·
Cc1ccc(-n2c(C)nc3oc4ccccc4c(=O)c3c2=O)cc1 | · | 3 | · | 15 | 0.4 | 56*
C=CCn1c(SCC#N)nnc1-c1ccc2ncccc2c1 | · | -3 | · | · | · | ·
CCCCC(=O)NNC(=S)NC(=O)c1ccc(C)cc1 | 1.1 | -1 | 1.3 | 10 | 0.7 | 32
O=C(NC12CC3CC(CC(C3)C1)C2)OCCNC1CCCCC1 | · | -2 | · | · | · | ·
CCCNC(=O)c1ccc2c(=O)n(Cc3ccco3)c(=S)[nH]c2c1 | 1 | -4 | 1.1 | -5 | 0.8 | 19
Cn1nc(C(F)(F)F)c(-c2cccc(C(F)(F)F)c2)c1NC(=O)Nc1ccc(F)cc1 | · | -5 | · | · | · | ·
CC(=O)N1CCC2(CC1)C/C(=N\NC(=S)Nc1ccc(C)cc1)c1cc(O)ccc1O2 | 0.8 | -12 | 0.9 | 1 | 0.5 | 54*
COc1ccc(NC2=NC(=S)N(c3ccccc3C)C23CCCCC3)cc1 | 0.9 | -1 | 0.9 | 0 | 0.9 | 13
Cc1ccc(C2=NNC(c3cccc(F)c3)S2)cc1 (configuration not stated) | 1.7 | -4 | 2.1* | -2 | 1 | 4
O=S(=O)(c1ccc2nc(-c3ccco3)c(-c3ccco3)nc2c1)N1CCOCC1 | 1.2 | -15 | 0.9 | 38 | 0.3 | 67*
CCN=C(N/N=C/c1ccc([N+](=O)[O-])cc1)SC | 1.2 | -20 | 2.1* | 3 | 0.9 | 11
O=C(O)Cc1sc(Nc2ccccc2)nc1-c1ccc(Cl)cc1 | 1.6 | 6 | 2.5* | 4 | 0.8 | 19
O=C(CN1CCN(CCN2C(=O)c3cccc4cccc(c34)C2=O)CC1)c1ccc(F)cc1 | 1.4 | -24 | 1.6 | -42 | 0.9 | 11
Cn1c(C(=O)NC2CC2)cc2c(=O)n(C)c3ccccc3c21 | 1 | 0 | 1 | 4 | 0.9 | 9
Cc1cc(C(=O)NC2Cc3ccccc3C2)c(C)o1 | · | -11 | · | · | · | ·
Cc1ccc(S(=O)(=O)NCC(=O)N(c2ccccc2)C(C(=O)NCc2ccccc2)c2ccco2)cc1 (configuration not stated) | 0.4 | 9 | 0.9 | 6 | 0.5 | 51*
O=C(N/N=C/c1cc2c3c(c1O)CCCN3CCC2)c1ccccc1O | 0.7 | -23 | 0.5 | 1 | 0.4 | 63*
CN(C)c1ccc(N=Cc2ccco2)cc1 | 0.6 | 6 | 0.4 | 28 | 0.5 | 48
NC(=O)C1=C[C@@H](c2ccc(C(F)(F)F)cc2)C[C@@H](OCc2ccc(CO)cc2)O1 | 0.7 | -11 | 0.4 | 14 | 0.5 | 52*
COc1cc(/C=C2\SC(=O)N(Cc3ccc(F)cc3)C2=O)cc([N+](=O)[O-])c1O | 0.9 | 0 | 1 | 19 | 0.8 | 24
SMILES | PMI act | TbHK1 inh | PMI act satM6P | G6PDH counter | Diaphorase act | Diaphorase inh
Cc1cc(C)cc(N(C(=O)CNS(=O)(=O)c2ccccc2)C(C(=O)NCc2ccccc2)c2ccc(C)o2)c1 (configuration not stated) | 0.8 | 26 | 0.9 | 6 | 0.9 | 13
C=CCNC(=O)N[C@@H](Cc1ccccc1)C(=O)OC | · | 1 | · | · | · | ·
O=C1SC(SCc2ccccc2)=N/C1=C\c1ccco1 | 0.8 | 12 | 0.9 | 0 | 0.8 | 15
COc1ccccc1NC(=S)Nc1cccc2cnccc12 | 0.3 | -7 | 0.4 | -6 | 0.4 | 65*
CCOC(=O)C1=C(Cc2ccc(OC)cc2)C(=O)c2ccccc2C1=O | 0.8 | 28 | 1 | 57* | 0.7 | 31
Cc1ccc(S(=O)(=O)NNC(=O)CCC(=O)Nc2ccccc2)cc1 | 1 | 1 | 1 | 10 | 1 | 2
NS(=O)(=O)c1ccc(NC(=S)NCc2ccco2)cc1 | 0.4 | 1 | 0.8 | 2 | 0.9 | 6
Cc1nnc(N/N=C/c2ccco2)n1N | 0.8 | -12 | 0.4 | 2 | 1 | 3
Cc1ccc2c(c1)NC(=O)c1cc([N+](=O)[O-])ccc1O2 | 1 | -7 | 1 | 2 | 1 | 3
O=C(c1ccc(S(=O)(=O)c2ccccc2)cc1)N1CCc2ccccc2C1 | 0.8 | 33 | 0.4 | 6 | 0.5 | 51*
O=C(CSc1ncccn1)NCc1cccc(Cl)c1 | 1.1 | 4 | 1.1 | 11 | 1.1 | -12
C=CCn1c(C)c(C(C)=O)c(N2CCN(c3ccccc3)CC2)nc1=S | 1.2 | -4 | 1.2 | 2 | 0.8 | 15
CCN1/C(=C/C(C)=O)Sc2ccc(OC)cc21 | 0.9 | -32 | 0.9 | 18 | 0.9 | 9
CN1c2ccccc2N(C)C1(C)c1ccccc1 | 0.7 | -3 | 0.7 | 10 | 0.8 | 22
O=C1C(Cl)=C(N2CCCCC2)C(=O)C(Cl)=C1c1cnc(N2CCCCC2)s1 | 1.5 | -4 | 1.3 | 34 | 0.4 | 62*
CCOc1cc(/C=N/Nc2cccc(C(=O)O)c2)ccc1OCC(=O)N1CCCCC1 | 1.7 | -11 | 2.3* | 2 | 0.9 | 8
COc1cccc(-c2nc(=S)c3c(o2)CCCC3)c1 | 1 | -7 | 1.1 | 4 | 0.7 | 30
O=C(O)CCc1ncc(C(F)(F)F)cc1Cl | 1.1 | 30 | 1.1 | 0 | 1 | 2
CCOC(=O)c1cc(C)[nH]c(=S)c1C#N | 1 | -9 | 1.4 | -5 | 0.5 | 52*
CCOC(=O)C1(C)/C(=N/Nc2ccccc2Cl)C(=O)C(=O)N1c1ccccc1 (configuration not stated) | 1.6 | 17 | 2.1* | 13 | 0.9 | 7
N#CC1CC(c2ccccc2)Nc2cc(Cl)ccc2N1 (configuration not stated) | · | -6 | · | · | · | ·
CCCCN(Cc1ccco1)C(=O)c1cc2c(=O)[nH]c3ccc(C)cc3c2s1 | 0.8 | -38 | 0.8 | 2 | 0.4 | 57*
O=C(N/N=C/c1ccc(N2CCOCC2)o1)c1cccc([N+](=O)[O-])c1 | 0.2 | -11 | 0.4 | 8 | 0.2 | 76*
